Measured values published in ChEMBL document CHEMBL4431326, “Tumor Targeting with Novel 6-Substituted Pyrrolo [2,3-d] Pyrimidine Antifolates with Heteroatom Bridge Substitutions via Cellular Uptake by Folate Receptor α and the Proton-Coupled Folate Transporter and Inhibition of de Novo Purine Nucleotide Biosynthesis” (J Med Chem, 2016).
Calls of active or inactive are those of the source. The calls are words filed in the database; no cut-off is given here.

What was measured:
[1] = Toxicity in folate-deficient diet fed SCID mouse xenografted with human IGROV1 cells assessed as body weight loss at 96 and 150 mg/kg, iv administered […] post 2 days of tumor implantation measured during compound treatment; type: organism-based; conditions: in vivo, 48 h
Outline: (§1)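 Female NCR SCID mice (11 weeks old, ~20 g) are fed a folate-deficient diet from 14 days before implant. IGROV1 fragments (30–60 mg) are trocar-implanted subcutaneously in both flanks, and mice are randomised at 5/group. Tail-vein dosing starts on day 2: 28 mg/kg/inj Q3dx5, or 96 or 150 mg/kg/inj Q3dx4. Vehicle is 5% ethanol, 1% Tween-80, 0.5% NaHCO3 in water at pH 6.5. Caliper tumor mass is (a×b²)/2, T/C is taken when controls reach 700–1200 mg, and weights are recorded daily.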

IGROV-1 [2] = assay: Antitumor activity against human IGROV1 cells xenografted into standard diet fed SCID mouse assessed as tumor growth at 150 mg/kg, iv administered […] post 2 days of tumor implantation measured on day 20 relative to control; type: functional
Outline: (§2)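 Female NCR SCID mice, 11 weeks, ~20 g, on folate-deficient or standard diet from 14 days pre-implant; bilateral s.c. IGROV1 fragments (30–60 mg); 5 mice/group; tail-vein dosing from day 2 (Q3d schedules) in 5% ethanol, 1% Tween-80, 0.5% NaHCO3, water, pH 6.5; caliper mass (a×b²)/2; T/C and T−C delay.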

[3] = Toxicity in folate-deficient diet fed SCID mouse xenografted with human IGROV1 cells assessed as body weight loss at 28 mg/kg, iv administered […] post 2 days of tumor implantation measured after 48 hrs of last dosage; type: organism-based; conditions: in vivo; outline: as §1
[4] = biological target: GAR transformylase/AICAR transformylase (Homo sapiens) (UniProt P31939+P22102); assay: Inhibition of GARFTase/AICARFTase in human KB cells expressing RFC/FR-alpha/PCFT assessed as cell growth inhibition measured after 96 hrs in presence of 60 uM adenosine by Cell-Titer Blue fluorescence analysis; type: cell-based
Chain of GAR transformylase/AICAR transformylase (Homo sapiens) (P31939 whole entry, looked up, one chain of several): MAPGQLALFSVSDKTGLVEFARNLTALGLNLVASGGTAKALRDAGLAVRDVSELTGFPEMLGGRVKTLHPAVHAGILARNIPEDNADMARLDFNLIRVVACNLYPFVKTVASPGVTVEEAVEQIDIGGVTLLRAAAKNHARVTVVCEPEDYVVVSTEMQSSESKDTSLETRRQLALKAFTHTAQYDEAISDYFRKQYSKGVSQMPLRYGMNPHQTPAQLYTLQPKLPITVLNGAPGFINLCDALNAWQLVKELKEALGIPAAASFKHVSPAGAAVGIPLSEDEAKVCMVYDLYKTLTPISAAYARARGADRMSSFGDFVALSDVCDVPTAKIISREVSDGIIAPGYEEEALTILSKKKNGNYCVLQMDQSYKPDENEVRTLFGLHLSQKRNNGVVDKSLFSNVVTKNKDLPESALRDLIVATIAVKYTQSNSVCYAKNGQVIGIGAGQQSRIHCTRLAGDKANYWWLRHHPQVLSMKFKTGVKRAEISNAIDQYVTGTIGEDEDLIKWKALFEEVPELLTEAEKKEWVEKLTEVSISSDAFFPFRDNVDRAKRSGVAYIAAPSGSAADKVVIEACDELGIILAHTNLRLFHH

[5] = biological target: T1, Trifunctional purine biosynthetic protein adenosine-3 (Homo sapiens, UniProt P22102); assay: Inhibition of GARFTase in human KB cells expressing RFC/FR-alpha/PCFT assessed as decrease in incorporation of [14C(U)]-glycine into [14C]formyl GAR incubated for 1 hr followed by addition of [14C(U)]-glycine measured after 16 hrs in presence of azaserine; type: cell-based
T1 sequence (P22102 whole entry): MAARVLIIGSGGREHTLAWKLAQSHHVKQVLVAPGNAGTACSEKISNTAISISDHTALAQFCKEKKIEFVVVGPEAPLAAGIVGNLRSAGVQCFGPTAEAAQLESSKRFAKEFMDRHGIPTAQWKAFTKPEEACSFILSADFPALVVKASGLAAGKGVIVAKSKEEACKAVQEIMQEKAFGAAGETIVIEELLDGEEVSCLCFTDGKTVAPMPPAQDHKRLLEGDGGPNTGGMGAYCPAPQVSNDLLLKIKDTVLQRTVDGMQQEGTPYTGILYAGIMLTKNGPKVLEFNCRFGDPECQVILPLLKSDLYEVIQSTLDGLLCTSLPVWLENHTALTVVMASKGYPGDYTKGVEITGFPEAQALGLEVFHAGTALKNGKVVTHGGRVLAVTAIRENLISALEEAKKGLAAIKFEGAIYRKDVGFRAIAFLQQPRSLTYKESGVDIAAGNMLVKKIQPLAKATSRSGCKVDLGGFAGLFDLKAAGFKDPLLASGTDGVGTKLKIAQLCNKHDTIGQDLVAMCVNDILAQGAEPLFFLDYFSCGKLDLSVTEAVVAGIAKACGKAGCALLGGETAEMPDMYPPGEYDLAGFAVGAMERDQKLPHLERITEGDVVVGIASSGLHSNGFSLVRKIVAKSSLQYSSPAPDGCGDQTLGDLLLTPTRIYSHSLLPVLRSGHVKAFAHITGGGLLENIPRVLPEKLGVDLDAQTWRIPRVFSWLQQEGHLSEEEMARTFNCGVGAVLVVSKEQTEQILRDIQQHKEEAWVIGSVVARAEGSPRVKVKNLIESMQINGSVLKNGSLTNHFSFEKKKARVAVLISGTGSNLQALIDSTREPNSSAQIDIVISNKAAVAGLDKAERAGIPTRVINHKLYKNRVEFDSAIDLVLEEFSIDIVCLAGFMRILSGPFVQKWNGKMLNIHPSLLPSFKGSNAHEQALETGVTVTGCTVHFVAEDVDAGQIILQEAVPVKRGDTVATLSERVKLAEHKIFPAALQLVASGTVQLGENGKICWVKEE

IGROV-1 [6] = assay: Antitumor activity against human IGROV1 cells xenografted into standard diet fed SCID mouse assessed as tumor growth at 28 mg/kg, iv administered […] post 2 days of tumor implantation measured on day 20 relative to control; type: functional; outline: as §2
[7] = Toxicity in folate-deficient diet fed SCID mouse xenografted with human IGROV1 cells assessed as body weight loss at 96 and 150 mg/kg, iv administered […] post 2 days of tumor implantation measured after 48 hrs of last dosage; type: organism-based; conditions: in vivo; outline: as §1
IGROV-1 [8] = assay: Antiproliferative activity against human IGROV1 cells expressing human FR-alpha/PCFT assessed as reduction in cell viability measured after 96 hrs in presence of folic acid by Cell-Titer Blue fluorescence analysis; type: functional, cell-based; conditions: IGROV-1, 96 h
[9] = biological target: T2, Proton-coupled folate transporter (Homo sapiens, UniProt Q96NT5); assay: Inhibition of [3H]MTX uptake at human PCFT expressed in Chinese hamster R2/PCFT4 cells at pH 5.5 measured after 5 mins by Dixon plot analysis; type: cell-based
T2 sequence (Q96NT5 whole entry): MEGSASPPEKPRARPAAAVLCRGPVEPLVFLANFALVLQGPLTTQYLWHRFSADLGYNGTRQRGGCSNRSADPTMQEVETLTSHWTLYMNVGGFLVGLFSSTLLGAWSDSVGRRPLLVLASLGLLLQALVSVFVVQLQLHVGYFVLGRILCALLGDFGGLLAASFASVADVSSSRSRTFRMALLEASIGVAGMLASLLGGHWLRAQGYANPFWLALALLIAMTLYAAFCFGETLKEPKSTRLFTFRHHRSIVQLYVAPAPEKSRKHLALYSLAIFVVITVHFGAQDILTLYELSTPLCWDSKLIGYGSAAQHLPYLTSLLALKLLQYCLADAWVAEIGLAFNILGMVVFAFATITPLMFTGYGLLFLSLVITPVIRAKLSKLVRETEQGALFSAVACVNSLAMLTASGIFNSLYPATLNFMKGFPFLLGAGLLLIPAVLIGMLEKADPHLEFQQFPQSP

IGROV-1 [10] = assay: Antitumor activity against human IGROV1 cells xenografted into folate-deficient diet fed SCID mouse assessed as tumor growth at 150 mg/kg, iv administered […] post 2 days of tumor implantation measured on day 20 relative to control; type: functional; outline: as §1

SMILES: Nc1nc2[nH]c(CCNc3ccc(C(=O)N[C@@H](CCC(=O)O)C(=O)O)cc3)cc2c(=O)[nH]1
- Activity [1]: 17 to 17.3%
- T/C (IGROV-1 [2]): 94%
- Activity [3]: Non-Toxic
- inhibition [4]: inactive
- IC50 [5]: 2.64 nM
- T/C (IGROV-1 [6]): 68%
- Activity [7]: Non-Toxic
- IC50 (IGROV-1 [8]): 872 nM
- Ki [9]: 850 nM
- T/C (IGROV-1 [10]): 12%
